Experiments:
[1] = test system: Serratia marcescens; test: Antibacterial activity against Serratia marcescens at 200 ug/disc by disc diffusion assay
[2] = test system: Staphylococcus aureus; test: Antibacterial activity against Staphylococcus aureus at 200 ug/disc by disc diffusion assay
[3] = test system: Scopulariopsis brevicaulis; test: Antifungal activity against Scopulariopsis brevicaulis at 2% by disc diffusion assay
[4] = test system: Escherichia coli; test: Antibacterial activity against Escherichia coli at 50 uL/well by well diffusion assay; format: functional
How it was run: (§1)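 Bauer-type diffusion assay. Test compounds were at 2% in DMSO. The read-out was the diameter (mm) of the inhibition zone, with chloramphenicol as the reference agent.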

[5] = test system: Aspergillus flavus; test: Antifungal activity against Aspergillus flavus at 2% by disc diffusion assay
[6] = test system: Geotrichum candidum; test: Antifungal activity against Geotrichum candidum at 2% by disc diffusion assay
[7] = test system: Trichophyton rubrum; test: Antifungal activity against Trichophyton rubrum at 50 uL/well by well diffusion assay; format: functional
How it was run: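 Agar discs (10 mm) carrying spores and hyphae were shaken in sterile distilled water. 1 mL of the spore suspension was plated and mixed with 15 mL molten SDA, then left to set. Compounds were at 2% in DMSO, applied per Bauer's diffusion method. The read-out was the inhibition zone (mm).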

[8] = test system: Bacillus cereus; test: Antibacterial activity against Bacillus cereus at 200 ug/disc by disc diffusion assay
[9] = test system: Pseudomonas aeruginosa; test: Antibacterial activity against Pseudomonas aeruginosa at 200 ug/disc by disc diffusion assay
[10] = test system: Micrococcus luteus; test: Antibacterial activity against Micrococcus luteus at 50 uL/well by well diffusion assay; format: functional
How it was run: as §1

[11] = test system: Fusarium oxysporum; test: Antifungal activity against Fusarium oxysporum at 2% by disc diffusion assay
[12] = test system: Candida albicans; test: Antifungal activity against Candida albicans at 200 ug/disc by disc diffusion assay
[13] = test system: Aspergillus niger; test: Antifungal activity against Aspergillus niger at 2% by disc diffusion assay

| Structure (SMILES) | diameter of the inhibition zone (DIZ) [1] [mm] | diameter of the inhibition zone (DIZ) [2] [mm] | diameter of the inhibition zone (DIZ) [3] [mm] | diameter of the inhibition zone (DIZ) [4] [mm] | diameter of the inhibition zone (DIZ) [5] [mm] | diameter of the inhibition zone (DIZ) [6] [mm] | diameter of the inhibition zone (DIZ) [7] [mm] | diameter of the inhibition zone (DIZ) [8] [mm] | diameter of the inhibition zone (DIZ) [9] [mm] | diameter of the inhibition zone (DIZ) [10] [mm] | diameter of the inhibition zone (DIZ) [11] [mm] | diameter of the inhibition zone (DIZ) [12] [mm] | diameter of the inhibition zone (DIZ) [13] [mm] |
| --- | --- | --- | --- | --- | --- | --- | --- | --- | --- | --- | --- | --- | --- |
| N#Cc1c2c(c(NN)[nH]c1=S)CCCC2 | 0 | 11 | 0 | 14 | 10 | 0 | 17 | 20 | 0 | 14 | 13 | 12 | 12 |
| N#Cc1c2c(c3[nH]ncn3c1=S)CCCC2 | 10 | 8 | 0 | 10 | 0 | 0 | 0 | 15 | 0 | 12 | 0 | 10 | 0 |
| Cc1cc(C)n(-c2[nH]c(=S)c(C#N)c3c2CCCC3)n1 | 0 | 8 | 0 | 0 | 0 | 0 | 0 | 16 | 0 | 0 | 0 | 0 | 0 |
| N#Cc1c2c(c(-n3[nH]c(=O)cc3N)[nH]c1=S)CCCC2 | 0 | 0 | 0 | 0 | 0 | 8 | 0 | 9 | 0 | 10 | 0 | 0 | 0 |
| N#Cc1c2c(c(N3N=C(c4ccccc4)CC3=O)[nH]c1=S)CCCC2 | 0 | 0 | 0 | 13 | 0 | 0 | 14 | 0 | 0 | 0 | 0 | 0 | 0 |
| N#CCSc1c(C#N)c2c(c3nncn13)CCCC2 | 12 | 10 | 0 | 8 | 0 | 0 | 0 | 12 | 0 | 11 | 0 | 0 | 0 |
| N#Cc1sc2c(c1N)c1c(c3nncn32)CCCC1 | 11 | 9 | 0 | 0 | 0 | 0 | 0 | 11 | 0 | 0 | 0 | 0 | 0 |
| CCOC(=O)CSc1c(C#N)c2c(c3nncn13)CCCC2 | 0 | 0 | 0 | 0 | 0 | 0 | 0 | 11 | 0 | 10 | 0 | 0 | 0 |
| CCOC(=O)c1sc2c(c1N)c1c(c3nncn32)CCCC1 | 10 | 10 | 0 | 11 | 8 | 0 | 0 | 8 | 0 | 0 | 0 | 10 | 0 |
| N#Cc1c2c(c3nncn3c1SCC(N)=O)CCCC2 | 0 | 8 | 0 | 12 | 0 | 0 | 0 | 13 | 0 | 0 | 0 | 0 | 0 |
| N#Cc1c(SCC(=O)c2ccccc2)nc(NN)c2c1CCCC2 | 0 | 10 | 0 | 0 | 0 | 12 | 12 | 0 | 0 | 0 | 0 | 0 | 0 |
| Cc1cc(C)n(-c2nc(SCC(=O)c3ccccc3)c(C#N)c3c2CCCC3)n1 | 0 | 10 | 0 | 0 | 0 | 0 | 0 | 0 | 0 | 0 | 0 | 0 | 0 |
